Data taken from ChEMBL document CHEMBL4765236, “Insights into the Antimicrobial Activity and Cytotoxicity of Engineered α-Helical Peptide Amphiphiles” (J Med Chem, 2016).
Calls of active or inactive are those of the source.

Columns and labels:
Staphylococcus aureus [1] = assay: Induction of morphological changes in Staphylococcus aureus ATCC 29213 assessed as membrane damage at 1 times MIC after 60 mins by TEM analysis; format: functional, organism-based
Escherichia coli [2] = assay: Induction of morphological changes in Escherichia coli O157:H7 CICC 21530 assessed as membrane damage at 1 times MIC after 60 mins by TEM analysis; format: functional, organism-based
Staphylococcus aureus [3] = assay: Induction of morphological changes in Staphylococcus aureus ATCC 29213 assessed as outflow of cytoplasm at 1 times MIC after 60 mins by TEM analysis; format: functional, organism-based
Escherichia coli [4] = assay: Induction of morphological changes in Escherichia coli O157:H7 CICC 21530 assessed as outflow of cytoplasm at 1 times MIC after 60 mins by TEM analysis; format: functional, organism-based
RAW264.7 = assay: Antiinflammatory activity against mouse RAW264.7 cells assessed as inhibition of LPS-induced nitric oxide production at 32 uM measured after 24 hrs by Griess reagent based ELISA; format: functional, cell-based
Procedure, shortened: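 RAW264.7 cells plated at 1-2 × 10^5 cells/mL and stimulated with 500 ng/mL LPS with or without peptide (0.5-64 µM) for 24 h at 37 °C. Controls were untreated cells and LPS alone. TNF-α in the supernatant measured by ELISA. NO measured by Griess reagent (1% sulfanilamide, 0.1% naphthylethylenediamine, 5% phosphoric acid).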

HepG2 [5] = assay: Induction of morphological changes in human HepG2 cells assessed as roughness of cell membrane at 32 uM after 24 hrs by SEM analysis; format: functional, cell-based
HepG2 [6] = assay: Induction of morphological changes in human HepG2 cells assessed as appearance of rounded cells at 32 uM after 24 hrs by SEM analysis; format: functional, cell-based
HepG2 [7] = assay: Induction of morphological changes in human HepG2 cells assessed as shriveled cells at 32 uM after 24 hrs by SEM analysis; format: functional, cell-based
HepG2 [8] = assay: Induction of morphological changes in human HepG2 cells assessed as cytoskeleton damage at 32 uM after 24 hrs by SEM analysis; format: functional, cell-based
HepG2 [9] = assay: Induction of apoptosis in human HepG2 cells assessed as nucleus budding at 32 uM incubated for 2 to 4 hrs by DAPI staining based confocal microscopy; format: functional, cell-based; settings: time 2-4 hrs
Procedure, shortened: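 HepG2 cells treated with 32 µM peptide for 2, 4 or 8 h and stained with DAPI. Nuclear morphology imaged by confocal microscopy, with untreated cells as control.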

[10] = Drug localization in nucleus of human HepG2 cells assessed as fluorescent signal in presence of FITC-labelled peptide at 32 uM incubated for 4 hrs by DAPI staining based confocal microscopy; format: ADME, subcellular; settings: hepg2, 4 h
Procedure, shortened: (§1)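 HepG2 cells incubated with FITC-labelled peptide at 32 µM. Fluorescence distribution imaged by confocal laser-scanning microscopy at intervals (1, 4 and 8 h).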

[11] = Drug distribution in human HepG2 cells assessed as fluorescence signal in presence of FITC-labelled peptide at 32 uM measured after 8 hrs by DAPI staining based confocal microscopy; format: ADME, cell-based; settings: hepg2, 8 h; procedure, shortened: as §1
HepG2 [12] = assay: Induction of ROS generation in human HepG2 cells assessed as increase in visual fluorescence intensity up to 32 uM measured at 2 hr by DCFH-DA staining-based fluorescence analysis; format: functional, cell-based; settings: dose microM <=32, time 2.0 hrs
Escherichia coli [13] = assay: Bactericidal activity against Escherichia coli O157:H7 CICC 21530 assessed as bacterial killing at 1 times MIC measured within 5 mins by time kill assay; format: functional, organism-based; settings: time min <5
HepG2 [14] = assay: Induction of ROS generation in human HepG2 cells assessed as increase in fluorescence intensity up to 32 uM by DCFH-DA staining-based fluorescence analysis; format: functional, cell-based; settings: dose microM <=32, time 8.0 hrs, TDE = time-dependent effect
Staphylococcus aureus [15] = assay: Bactericidal activity against Staphylococcus aureus ATCC 29213 assessed as bacterial killing at 1 times MIC measured within 5 mins by time kill assay; format: functional, organism-based; settings: time min <5
Procedure, shortened: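 Log-phase S. aureus 29213 exposed to peptide at 1 × MIC in 10 mM PBS pH 7.4 at 37 °C for 0-90 min. Aliquots taken at fixed intervals, diluted and plated on nutrient agar, and colonies counted after 18 h at 37 °C. Average of three independent assays.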

[16] = Drug localization in cytoplasm of human HepG2 cells assessed as fluorescent signal in presence of FITC-labelled peptide at 32 uM measured up to 8 hrs by DAPI staining based confocal microscopy; format: ADME, subcellular; settings: hepg2, 8 h; procedure, shortened: as §1
Cell membrane = assay: Induction of outer membrane permeabilization in Escherichia coli O157:H7 CICC 21530 assessed as increase in fluorescence intensity at 7.5 uM by NPN-dye based fluorescence assay; format: subcellular
Staphylococcus aureus [17] = assay: Induction of morphological changes in Staphylococcus aureus ATCC 29213 assessed as membrane alteration at 1 times MIC after 60 mins by TEM analysis; format: functional, organism-based
Escherichia coli [18] = assay: Induction of morphological changes in Escherichia coli O157:H7 CICC 21530 assessed as membrane alteration at 1 times MIC after 60 mins by TEM analysis; format: functional, organism-based
HepG2 [19] = assay: Induction of ROS generation in human HepG2 cells assessed as increase in fluorescence intensity up to 32 uM incubated for 8 hrs by DCFH-DA staining-based fluorescence analysis; format: functional, cell-based; settings: dose microM <=32, time 8.0 hrs

H-WLRAFRRLVRRLARGLRR-NH2
active: Activity (Staphylococcus aureus [1]) | Activity (Escherichia coli [2]) | Activity (Staphylococcus aureus [3]) | Activity (Escherichia coli [4]) | Activity (RAW264.7) | Activity (HepG2 [5]) | Activity (HepG2 [6]) | Activity (HepG2 [7]) | Activity (HepG2 [8]) | Activity (HepG2 [9]) | Activity (HepG2 [12]) | Activity (Escherichia coli [13]) | Activity (HepG2 [14]) Tde | Activity (Staphylococcus aureus [15])
Active: Drug uptake [10] | Drug uptake [11]

H-WLRAFRRLVRRLARLLRR-NH2
Not Active: Drug uptake [16]

H-WGEAFSAGVHRLANGGNG-NH2
inactive: Activity (Cell membrane) | Activity (HepG2 [19])
active: Activity (Staphylococcus aureus [17]) | Activity (Escherichia coli [18])
